Screening results: PubChem BioAssay, several laboratories
Lung fibro prol: antiproliferative effect on LL 47 fibroblasts – human, LL 47 cells, CellTiter-Glo luminescence, primary screen; LL 47 human lung fibroblast viability, ATP luminescence; hits give low values; viability, % at 10 µM; 1.1% of 85,000 active;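 active = viability at or below 50% in the single dose screen; inactive = viability above 50%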;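 also: compound exposure lasted 72 h before the ATP readout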
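Assay system: human lung fibroblast line LL 47, low passage. Input: 1,150 fibroblasts seeded per well. Times: overnight cell rest, 72 h compound treatment at 37 °C. Evaluation: % viability of median cell-only signal. Technique: luminescent ATP detection, CellTiter-Glo. Control set: cell-only wells, no compound.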
PTEN del growth: growth suppression of PTEN-null HCT116, primary screen, cell-based, CellTiter-Glo; HCT116 PTEN-null viability, 60 h; hits give low values; 1.2% of 140,000 active; viability, % at 10 µM;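 active = viability at or below a set limit, 4 SD under the median of all tested compounds, cut at about 3.7% in these data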;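 also: PTEN knockout HCT116 line with beta catenin targeted HCT116 as companion control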
HUVEC prolif 384: inhibitors of HUVEC proliferation, primary screen, cell-based, 384-well. AID 648, 2007. CellTiter-Glo luminescence, 72 h; hits give low values. 1.1% of 86,000 active. viability, % at 10 µM (by protocol);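 active = viability at or below 30%; inactive = viability above 30%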
Phagocyt inh: inhibitors of macrophage phagocytosis, primary screen, imaging, J774A.1 cells, IgG beads. J774A.1 macrophage IgG-bead phagocytosis. 0.07% of 110,000 active. inhibition, % at 5 µM. AID 1029, 2008;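 active = inhibition above the mean of the plate negative controls plus 5 SD, cut at about 13% in these data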;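 also: phagocytic index as fraction of beads internalized from green versus red external bead signal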
HCT116 bCat-KO: primary screen for growth suppressors in beta-catenin knockout HCT116 cells (colon tumor, human). viability, % at 10 µM. AID 818, 2007. 1.5% of 140,000 active. HCT116 beta-catenin knockout viability, CellTiter-Glo, 60 h; hits give low values;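 active = viability at or under a set limit, the compound median less 4 SD, cut at about 6% in these data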
H69AR inhibit: proliferation blockers of H69AR lung cancer cells, primary screen, cell-based, human, 86K library; H69AR lung tumor viability, ATP luminescence, 72 h; hits give low values; AID 598, 2007; 6% of 85,000 active; viability, % at 10 µM;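 active = viability at or below 40%; inactive = viability above 40%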;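 also: multidrug resistant small cell line overexpressing MRP-1 efflux transporter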
A number is an active result; - = inactive; . = no result given. The entries come from a sample that favours hits as a whole.

SMILES	Lung fibro prol	PTEN del growth	HUVEC prolif 384	Phagocyt inh	HCT116 bCat-KO	H69AR inhibit
Cc1cc2nc(-c3ccc(SCC(=O)N4CCN(C(=O)c5ccco5)CC4)nc3)[nH]c2cc1C	-	-	-	-	-	12
O=C(N/N=C/C=C/c1ccccc1)c1n[nH]c2c1CCC2	.	-	.	-	-	.
CCCn1c(=O)c(C(=O)Nc2nnc(CC)s2)c(O)c2ccccc21	-	.	-	-	.	23
CCOc1ccc2[nH]c(=O)c(CN(Cc3ccco3)Cc3nnnn3Cc3ccccc3)cc2c1	-	-	-	-	-	38
CCOc1ccc(C2C=C(c3ccccc3)Nc3nnnn32)cc1 (centres undefined)	-	-	-	-	-	33
O=C(Cn1cc(C(F)(F)F)ccc1=O)Nc1cccc(S(=O)(=O)N2CCOCC2)c1	.	-	.	-	-	.
Cc1ccc(Nc2cc(C)nc(-c3ccccc3O)n2)cc1	-	-	-	-	-	-
CCCCCCCCCCCCCCCC(O)C(N)CO (centres undefined)	.	1.5	.	.	1.9	.
CC(C(=O)N1CCc2ccccc21)N1CCc2ccccc2C1 (centres undefined)	.	-	.	.	-	.
COc1ccc(Cc2nc3c4c(ncn3n2)Oc2c(ccc3ccccc23)C4c2ccc(OC)c(OC)c2)cc1 (centres undefined)	.	-	.	.	-	.
CCOc1ccc2[nH]c(=O)c(CN(Cc3ccco3)C(CC)c3nnnn3Cc3ccccc3)cc2c1 (centres undefined)	-	-	-	-	-	2.4
NS(=O)(=O)c1ccc(NC(=S)Nc2cc(Cl)c(Cl)cc2Cl)cc1	.	-	.	-	-	.
CS(=O)(=O)N(CC(=O)N1CCN(c2cccc(Cl)c2)CC1)c1cccc(F)c1	-	-	-	-	-	-
CCc1nnc(NC(=O)C2Cc3ccccc3CN2S(=O)(=O)c2c(C)c(C)cc(C)c2C)s1 (centres undefined)	.	-	.	-	-	.
CCN(CC)S(=O)(=O)c1cccc(C(=O)Nc2cc(C)cc(C)c2)c1	-	-	-	.	-	32
N#Cc1ccccc1OCC(=O)Nc1c(C(=O)C2CC2)oc2ccccc12	-	-	-	.	-	7.6
Cc1cc(NC(=O)c2c(F)cccc2Cl)n(-c2nc3ccccc3[nH]2)n1	-	-	-	.	-	28.2
Cc1ccc(Cn2ncc(Cl)c(Cl)c2=O)cc1	.	1.7	.	.	2.7	.
CCc1ccc(NC(=O)C(CC)Sc2nc3cc4c(cc3c(=O)n2Cc2ccco2)OCO4)cc1 (centres undefined)	28	-	-	-	1.8	9.8
COc1ccc(-c2cc(-c3cccs3)c(C#N)c(SCC(=O)NCc3ccccc3)n2)cc1	-	-	-	.	-	34.6
COc1ccc(C(=O)N(C)Cc2ccccc2)cc1Br	.	-	.	-	-	.
Clc1ccc(-n2ncc3c(NCC4CCCO4)ncnc32)cc1 (centres undefined)	-	-	-	-	-	20
Cc1ccc(C)c(Oc2nnnn2-c2ccccc2)c1	-	-	-	-	-	-
O=C1OCC(c2ccccc2)=C1c1ccc(S(=O)(=O)N2CCOCC2)s1	.	-	.	.	-	.
COc1cc(C(=O)Nc2nc(-c3cccs3)cs2)cc(OC)c1OC	-	-	-	-	-	13.7
SMILES	Lung fibro prol	PTEN del growth	HUVEC prolif 384	Phagocyt inh	HCT116 bCat-KO	H69AR inhibit
CCOc1ccc(CCNC(=O)C2CCN(c3nnc(-n4cccc4)s3)CC2)cc1OCC	-	-	-	-	-	40
CCSc1nccc(-c2nn(-c3ccc(C)cc3)ccc2=O)n1	-	-	-	-	-	18
CCCc1n[nH]c2c1C(=O)C(C(=O)OC)C(C)(C)C2 (centres undefined)	-	-	-	-	-	-
CC(C)(C)c1nnc2sc(SCC(=O)N3CCCc4ccccc43)nn2c1=O	-	-	-	-	-	17
CC1CCC(NC(=O)CN2C(=O)COc3ccc(S(=O)(=O)N4CCCC4)cc32)CC1 (centres undefined)	.	-	.	-	-	.
COc1cc([C@@H]2[C@H]3CNCC=C3C(C#N)=C(N)C2(C#N)C#N)ccc1OC(C)C	-	-	-	-	-	-
COCCOc1cc(Nc2nnc(C(F)(F)F)s2)c(Cl)cc1Cl	-	-	-	-	-	13
Cc1ccc(N(CCC(=O)Nc2nnc(C3CC3)s2)S(=O)(=O)c2ccccc2)cc1	.	-	.	-	-	.
Nc1nonc1-c1nc2ccccc2n1Cc1ccc(Cl)cc1	-	-	-	-	-	-
CC(C)(C)c1nnc2sc(SCC(=O)c3cccs3)nn2c1=O	-	-	-	-	-	14
CCOc1ccccc1C1CC(=O)NC2=C1C(=O)CCC2 (centres undefined)	-	-	-	-	-	23.4
Cc1c(C)n(C)c2ccc(C(=O)Nc3cccc4ccccc34)cc12	.	-	.	.	-	.
Cc1ccc2c(c1)c1c(n2CC(O)Cn2c(C)nc3ccccc32)CCCC1 (centres undefined)	-	-	11	.	-	1.5
Cc1ccc(C2=NNC(c3ccc(Cl)cc3)=Nc3ccccc32)o1	.	-	.	-	-	.
c1ccc(-n2nnnc2Oc2cccc3cccnc23)cc1	-	-	-	-	-	36.1
CCOC(=O)CN1C2=NCCN2c2ccccc21	-	-	-	-	-	-
COc1ccc(Nc2nc(Nc3ccc(OC)cc3)nc(SC3=NCCS3)n2)cc1	-	-	-	-	-	-
CCc1ccccc1NC(=O)c1ccc(-n2c(C)ccc2C)cc1	.	-	.	.	3.8	.
COc1ccc(-c2cc(-c3c(O)c(OC)c4occc4c3OC)[nH]n2)cc1	-	-	-	-	-	-
C=CCn1c2ccccc2c2nnc(SCc3ccc4nonc4c3)nc21	-	-	-	-	-	-
COC(=O)CCCC(=O)Nc1c(F)c(F)c(F)c(F)c1F	-	-	-	-	-	-
COc1ccc(NC(=O)CN2CCN(CC(=O)Nc3ccccc3Cl)CC2)cc1Cl	-	-	-	.	-	24
c1ccc2c(c1)C(=Nn1cnnc1)c1ccccc1-2	-	-	-	-	-	-
CC(Nc1nc(N2CCCCC2)nc2ccccc12)c1ccccc1 (centres undefined)	21	-	3.6	-	4.2	3.2
COCCN(C(=S)Nc1ccccc1OC)C(C)c1cccs1 (centres undefined)	.	-	.	-	-	.
CCCOc1ccccc1C1CC(=O)Nc2cc3c(cc21)OCCO3 (centres undefined)	.	-	.	.	-	.
CCCc1ccc(OCc2nc(-c3ccc(NC(=O)c4ccco4)cc3)no2)cc1	-	-	-	-	-	9.2
